# Published values collected from several papers.
# Protocols differ between the studies behind these lines.
# SLC6A3: Sodium-dependent dopamine transporter (SLC6A3, Homo sapiens, UniProt Q01959)
# CA12: Carbonic anhydrase 12 (CA12, Homo sapiens, UniProt O43570)
Compound,target,assay,setting,Ki
COC(=O)[C@H]1[C@@H](c2ccc(Cl)c(Cl)c2)C[C@@H]2CC[C@H]1N2CCCOCc1ccc2cc3ccccc3cc2c1,SLC6A3,"ligand displacement, radioligand","pH 7.4, cell membranes",204 nM
CCOP1(=O)CC=Cc2cc(N)ccc2O1 (stereo not drawn),CA12,"enzyme activity, inhibitor, stopped-flow",,16.6 nM
CCCCC1CNC2CCc3ccc(OC)cc3C12 (racemic),SLC6A3,"ligand displacement, radioligand",,> 10000 nM
Cc1cc(=O)oc2cc(OCCCC[Se]C#N)ccc12,CA12,"enzyme activity, inhibitor, stopped-flow",,51.6 nM
COC(=O)[C@H]1[C@@H](c2ccc(Cl)cc2)C[C@@H]2CC[C@H]1N2CCCCCCCCCc1c2ccccc2cc2ccccc12,SLC6A3,"ligand displacement, radioligand",pH 7.4,24 nM
COc1ccc(NC(=O)Nc2ccc3c(c2)C=CCP(=O)(O)O3)cc1,CA12,"enzyme activity, inhibitor, stopped-flow",,> 10000 nM
Cc1c(Cl)c(=O)oc2cc(OCCCC[Se]C#N)ccc12,CA12,"enzyme activity, inhibitor, stopped-flow",,71.6 nM
O=C(Nc1ccc2c(c1)C=CCP(=O)(O)O2)c1ccc(I)cc1,CA12,"enzyme activity, inhibitor, stopped-flow",,57.5 nM
COc1cc2c(cc1OC)CN(CCc1ccc(NC(=O)c3cccc4c(=O)c5cccc(OC)c5[nH]c34)cc1)CC2,"D(3) dopamine receptor (DRD3, Homo sapiens, UniProt P35462)",cell-free assay,,77 nM
